Measurements taken from ChEMBL document CHEMBL1125255, “Romazarit: a potential disease-modifying antirheumatic drug” (J Med Chem, 1991).
Where “and” joins values, the source holds several entries; their conditions need not be identical. Identical values can stand only once.

Columns and labels:
Rattus norvegicus [1] = assay: Radiographic change was judged in the area of the talus joint, using an arbitrary scoring system upon termination of the test (0.5 mg/kg 1-5 days dosing,0.25 mg/kg 6-15 days dosing)in a model of type II collagen arthritis in the rat.; assay type: functional
Summary of the method: (§1)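 Type II collagen arthritis rats, eight per group, oral sodium salts daily from grouping (day 1). Hind limbs X-rayed post mortem. Tibia/talus and tarsus damage scored 0–3 per foot by two observers and averaged; left and right summed (max 6). Compared with arthritic controls by Mann–Whitney U test.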

[2] = target: Prostaglandin G/H synthase 1 (Ovis aries) (UniProt P05979); assay: Inhibition of prostaglandin synthetase in sheep seminal vesicle
[3] = Partition coefficient (logP); assay type: physicochemical; conditions: octanol/water
Summary of the method: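 Compound dissolved in disodium hydrogen phosphate/citric acid buffer pH 7.4 and partitioned against equal volume octan-1-ol. Buffer-phase UV absorbance read before and after partitioning near λmax. P′ from the octanol:buffer absorbance ratio.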

Rattus norvegicus [4] = assay: Radiographic change was judged in the area of the talus joint, using an arbitrary scoring system upon termination of the test (14 days dosing of 60 mg/kg) in a model of type II collagen arthritis in the rat.; assay type: functional; conditions: 336 h; summary of the method: as §1
Rattus norvegicus [5] = assay: Compound was evaluated in developing adjuvant arthritis model rats for its effect on paw edema.; assay type: functional; set-up: concentration or dose not given beside the values
Summary of the method: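 Female Allen and Hanbury hooded rats, five per group. Right hind paw injected sc on day 0 with heat-killed M. tuberculosis in paraffin oil (5 mg/mL). Compounds given orally as sodium salts in water. Paw volumes of both hind paws measured days 1–4, 1 h after dosing. Percent inhibition taken from area under the curve of the between-paw volume difference.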

Rattus norvegicus [6] = assay: Hepatic effect assessed by increase in catalase levels after 14 days of dosing at 60 mg/kg orally.; assay type: functional
Summary of the method: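 Type II collagen arthritis rats, eight per group, given oral sodium salts daily for 14 days. At termination liver homogenized in ice-cold 0.25 M sucrose and spun 2000 rpm 10 min. Catalase followed by decline in A240 from H2O2 breakdown, expressed as first-order rate constant K. Result given as % change versus normals.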

Rattus norvegicus [7] = species on record: Rattus norvegicus; assay: Percent decrease in serum haptoglobin evaluated in a developing adjuvant arthritis model rats.
Rattus norvegicus [8] = assay: Hepatic effect assessed by increase in liver weight after 14 days of dosing at 60 mg/kg orally.; assay type: functional
Summary of the method: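 Type II collagen arthritis rats, eight per group, daily oral dosing as sodium salts in water for 14 days. Liver weight recorded at termination and expressed as percentage change versus normal animals.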

Rattus norvegicus [9] = assay: Radiographic change was judged in the area of the tarsus region, using an arbitrary scoring system upon termination of the test (14 days dosing of 60 mg/kg) in a model of type II collagen arthritis in the rat.; assay type: functional; conditions: 336 h; summary of the method: as §1

Sequence of Prostaglandin G/H synthase 1 (Ovis aries) (P05979 whole entry, looked up): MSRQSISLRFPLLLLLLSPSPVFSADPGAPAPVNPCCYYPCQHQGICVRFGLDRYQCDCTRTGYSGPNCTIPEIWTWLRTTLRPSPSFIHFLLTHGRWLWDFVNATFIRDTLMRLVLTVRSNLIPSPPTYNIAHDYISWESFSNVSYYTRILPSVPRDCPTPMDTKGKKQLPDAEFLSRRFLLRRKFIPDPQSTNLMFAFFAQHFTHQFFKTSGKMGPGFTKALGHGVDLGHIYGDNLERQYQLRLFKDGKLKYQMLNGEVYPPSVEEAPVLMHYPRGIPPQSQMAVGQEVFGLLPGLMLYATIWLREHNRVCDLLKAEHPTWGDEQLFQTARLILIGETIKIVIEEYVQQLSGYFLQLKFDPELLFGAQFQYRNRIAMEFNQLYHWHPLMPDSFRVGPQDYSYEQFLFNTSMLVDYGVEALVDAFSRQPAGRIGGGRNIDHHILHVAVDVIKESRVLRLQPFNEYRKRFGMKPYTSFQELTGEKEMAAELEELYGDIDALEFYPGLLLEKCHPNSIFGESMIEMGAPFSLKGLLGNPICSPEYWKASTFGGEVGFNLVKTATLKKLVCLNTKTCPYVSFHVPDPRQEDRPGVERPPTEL

IC50 [2] [µM]	logP [3]	SMILES	Inhibition (Rattus norvegicus [1])	inhibition in vivo at 60 mg/kg (Rattus norvegicus [4]) [%]	Inhibition (Rattus norvegicus [5]) [%]	Change (Rattus norvegicus [6]) [%]	Decrease (Rattus norvegicus [7]) [%]	Change (Rattus norvegicus [8]) [%]	inhibition in vivo at 60 mg/kg (Rattus norvegicus [9]) [%]
		C[C@@H]1C[C@H]2[C@@H]3CCC4=CC(=O)C=C[C@]4(C)[C@@]3(F)[C@@H](O)C[C@]2(C)[C@@]1(O)C(=O)CO [DEXAMETHASONE]	95% and 98%						
950	1.52	CC(C)(OCc1ccc(-c2ccc(Cl)cc2)cc1)C(=O)O [CLOBUZARIT]		64	48	164	31	19	41
